From ChEMBL document CHEMBL1145456, “Antitumor agents 253. Design, synthesis, and antitumor evaluation of novel 9-substituted phenanthrene-based tylophorine derivatives as potential anticancer agents” (J Med Chem, 2007)
The source made the active and inactive calls. The rule behind the calls is not given here.

How the values were obtained:
[1] = tested on: A549; experiment: Cytotoxicity against human A549 cells by SRB microtiter plate assay; assay type: functional, cell-based
Procedure, shortened: (§1)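 Cells were cultured at 37 °C, 5% CO₂, in RPMI-1640 with 25 mM HEPES, 2% bicarbonate, 10% FBS and kanamycin. Compounds were added from DMSO stocks, final DMSO ≤1% (v/v). IC₅₀ was interpolated from dose-response data. Each test was run in triplicate in independent experiments.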

[2] = Cytotoxicity against multidrug resistant human KB-Vin cells by SRB microtiter plate assay; assay type: functional, cell-based; procedure, shortened: as §1
[3] = tested on: KB; experiment: Cytotoxicity against human KB cells by SRB microtiter plate assay; assay type: functional, cell-based
Procedure, shortened: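 KB cells grown at 37 °C, 5% CO₂, humidified, in RPMI-1640 with 25 mM HEPES, 2% (w/v) sodium bicarbonate, 10% FBS and 100 µg/mL kanamycin. Compounds were added from DMSO stocks, with final DMSO at or below 1% (v/v). IC₅₀ was interpolated from dose-response data. Each test was run in triplicate, and independent tests were repeated.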

[4] = tested on: ZR-75-1; experiment: Cytotoxicity against human ZR751cells by SRB microtiter plate assay; assay type: functional, cell-based; procedure, shortened: as §1
[5] = tested on: DU-145; experiment: Cytotoxicity against human DU145 cells by SRB microtiter plate assay; assay type: functional, cell-based; procedure, shortened: as §1
[6] = tested on: A549; experiment: Antitumor activity against human A549 xenografted SCID mouse model at 10 mg/kg, ip after 5 days; assay type: functional, organism-based; parameters: dose 10 mg/kg
Procedure, shortened: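 Male SCID mice were inoculated s.c. on the dorsal side with 1.5 × 10⁷ A549 cells. Day 1 was when tumors reached ≥5 mm; groups of six. Dosing ip at 10 mL/kg every 4 days for six doses. Tumor size and body weight recorded every 4 days. Tumor weight = length × width² × 0.5. T/C = (Tn−T1)/(Cn−C1) × 100% against vehicle.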

| SMILES | IC50 ([1]; Homo sapiens, A549) | IC50 ([3]; Homo sapiens, KB) | IC50 ([4]; Homo sapiens, ZR-75-1) | IC50 ([5]; Homo sapiens, DU-145) | other results |
| --- | --- | --- | --- | --- | --- |
| COc1ccc2c(CN3CCC(CO)CC3)cc3cc4c(cc3c2c1)OCO4 [listing 1 of 3 here] | 0.08 µM | – | – | – | IC50 [2]: 0.09 µM; IC50 ([3]; kb): 0.24 µM; IC50 ([4]; zr-75-1): 0.03 µM; IC50 ([5]; du-145): 0.03 µM |
| COc1cc([C@@H]2c3cc4c(cc3[C@@H](O[C@@H]3O[C@@H]5CO[C@@H](C)O[C@H]5[C@H](O)[C@H]3O)[C@H]3COC(=O)[C@H]23)OCO4)cc(OC)c1O [ETOPOSIDE] | 1.4 µM | 4.8 µM | 3.1 µM | 2.4 µM | IC50 ([2]; Homo sapiens, KBVIN): > 10 µM |
| COc1ccc2c(CNCCCCCCO)cc3cc4c(cc3c2c1)OCO4 [listing 1 of 2 here] | – | 0.23 µM | 0.08 µM | – | IC50 [2]: 0.16 µM; IC50 ([5]; du-145): 0.07 µM |
| COc1ccc2c(CN3CCCC[C@H]3C(=O)O)cc3cc4c(cc3c2c1)OCO4 | 0.5 µM | – | – | – | – |
| COc1ccc2c(CN3CCN(c4ccc(O)cc4)CC3)cc3cc4c(cc3c2c1)OCO4 | 0.22 µM | 0.13 µM | 0.18 µM | 0.15 µM | IC50 ([2]; Homo sapiens, KBVIN): 0.34 µM |
| COc1ccc2c(CN3CCC(CO)CC3)cc3cc4c(cc3c2c1)OCO4 [listing 2 of 3 here] | – | – | 0.04 µM | 0.05 µM | IC50 ([1]; a549): 0.07 µM; IC50 [2]: 0.04 µM; IC50 ([3]; kb): 0.07 µM |
| COc1ccc2c(CN3CCC(CCO)CC3)cc3cc4c(cc3c2c1)OCO4 [listing 1 of 2 here] | 0.15 µM | – | – | – | IC50 [2]: 0.5 µM; IC50 ([3]; kb): 0.42 µM; IC50 ([4]; zr-75-1): 0.03 µM; IC50 ([5]; du-145): 0.15 µM |
| COc1ccc2c(CN3CCCC[C@H]3CO)cc3cc4c(cc3c2c1)OCO4 [listing 1 of 2 here] | 0.16 µM | 0.12 µM | 0.1 µM | – | IC50 ([2]; Homo sapiens, KBVIN): 0.16 µM; IC50 ([5]; du-145): 0.21 µM |
| O=C(O)C1CCN(Cc2cc3cc4c(cc3c3cc(OCc5ccccc5)ccc23)OCO4)CC1 | 2.1 µM | – | – | – | – |
| COc1ccc2c3c(c4cc(OC)c(OC)cc4c2c1)C[C@H]1CCCN1C3 [(-)-ANTOFINE] | 0.008 µM | 0.013 µM | 0.008 µM | 0.009 µM | IC50 ([2]; Homo sapiens, KBVIN): 0.009 µM |
| COc1ccc2c(CNCCCCC(=O)O)cc3cc4c(cc3c2c1)OCO4 | 1.3 µM | – | – | – | – |
| COc1ccc2c(CN3CCN(CCOCCO)CC3)cc3cc4c(cc3c2c1)OCO4 | 57.1 µM | – | – | – | – |
| COc1ccc2c(CN3CCC(CO)CC3)cc3cc4c(cc3c2c1)OCO4 [listing 3 of 3 here] | – | – | – | – | Activity [6]: Active |
| COc1ccc2c(CN3CCN(c4ccc(Cl)cc4)CC3)cc3cc4c(cc3c2c1)OCO4 | 65.2 µM | – | – | – | – |
| COc1ccc2c(CNCCCCCO)cc3cc4c(cc3c2c1)OCO4 | 0.27 µM | – | – | – | – |
| O=C(O)[C@@H]1CCCCN1Cc1cc2cc3c(cc2c2cc(OCc4ccccc4)ccc12)OCO3 | 3.2 µM | – | – | – | – |
| COc1ccc2c(CN3CCC[C@H]3CO)cc3cc4c(cc3c2c1)OCO4 | 0.7 µM | – | – | – | – |

| SMILES | IC50 ([1]; Homo sapiens, A549) | IC50 ([3]; Homo sapiens, KB) | IC50 ([4]; Homo sapiens, ZR-75-1) | IC50 ([5]; Homo sapiens, DU-145) | other results |
| --- | --- | --- | --- | --- | --- |
| OCC1CCN(Cc2cc3cc4c(cc3c3cc(OCc5ccccc5)ccc23)OCO4)CC1 | 0.7 µM | – | – | – | – |
| COc1ccc2c(CNCCCCCCO)cc3cc4c(cc3c2c1)OCO4 [listing 2 of 2 here] | 0.2 µM | – | – | – | IC50 [2]: 0.35 µM; IC50 ([3]; kb): 0.25 µM; IC50 ([4]; zr-75-1): 0.13 µM; IC50 ([5]; du-145): 0.44 µM |
| COc1ccc2c(CN3CCN(CCO)CC3)cc3cc4c(cc3c2c1)OCO4 | 0.63 µM | 0.5 µM | 0.23 µM | 0.25 µM | IC50 ([2]; Homo sapiens, KBVIN): 0.51 µM |
| COc1ccc2c(CN3CCC[C@H]3C(=O)O)cc3cc4c(cc3c2c1)OCO4 | 2.1 µM | – | – | – | – |
| COc1ccc2c(CN3CCC(CCO)CC3)cc3cc4c(cc3c2c1)OCO4 [listing 2 of 2 here] | – | – | 0.02 µM | 0.1 µM | IC50 ([1]; a549): 0.09 µM; IC50 [2]: 0.2 µM; IC50 ([3]; kb): 0.2 µM |
| COc1ccc2c(CN3CCCC[C@H]3CO)cc3cc4c(cc3c2c1)OCO4 [listing 2 of 2 here] | – | – | – | – | IC50 [2]: 0.09 µM; IC50 ([4]; zr-75-1): 0.08 µM; IC50 ([5]; du-145): 0.09 µM |
| OC[C@@H]1CCCCN1Cc1cc2cc3c(cc2c2cc(OCc4ccccc4)ccc12)OCO3 | 1.3 µM | – | – | – | – |
| COc1ccc2c(CN3CCC[C@@H]3CO)cc3cc4c(cc3c2c1)OCO4 | 1.1 µM | – | – | – | – |
| CC[C@]1(O)C[C@H]2CN(CCc3c([nH]c4ccccc34)[C@@](C(=O)OC)(c3cc4c(cc3OC)N(C=O)[C@H]3[C@@](O)(C(=O)OC)[C@H](OC(C)=O)[C@]5(CC)C=CCN6CC[C@]43[C@@H]65)C2)C1 [VINCRISTINE] | 0.04 µM | 0.006 µM | 0.04 µM | 0.085 µM | IC50 ([2]; Homo sapiens, KBVIN): 5.3 µM |
| COc1ccc2c(CNCCCCCCCCCCC(=O)O)cc3cc4c(cc3c2c1)OCO4 | 3.2 µM | – | – | – | – |
| CC[C@H]1CN2CCc3cc(OC)c(OC)cc3[C@@H]2C[C@@H]1C[C@H]1NCCc2cc(OC)c(OC)cc21 [EMETINE] | 0.04 µM | 0.04 µM | 0.1 µM | 0.06 µM | IC50 ([2]; Homo sapiens, KBVIN): > 2 µM |
| COc1ccc2c(CNCCCCCC(=O)O)cc3cc4c(cc3c2c1)OCO4 | 0.8 µM | 0.33 µM | 0.54 µM | 0.67 µM | IC50 ([2]; Homo sapiens, KBVIN): 0.83 µM |
| COc1ccc2c(CNCCCCCCCCCCCO)cc3cc4c(cc3c2c1)OCO4 | 2.6 µM | – | – | – | – |
| COc1ccc2c(CN3CCN(c4ccccc4Cl)CC3)cc3cc4c(cc3c2c1)OCO4 | – | – | – | – | Activity [1]: inactive |
| COc1ccc2c(CN3CCC[C@@H]3C(=O)O)cc3cc4c(cc3c2c1)OCO4 | 5.2 µM | – | – | – | – |
| COc1cccc2c1C(=O)c1c(O)c3c(c(O)c1C2=O)C[C@@](O)(C(=O)CO)C[C@@H]3O[C@H]1C[C@H](N)[C@H](O)[C@H](C)O1 [DOXORUBICIN] | 0.18 µM | 0.18 µM | 0.04 µM | 0.13 µM | IC50 ([2]; Homo sapiens, KBVIN): > 4 µM |
| COc1ccc2c(CN3CCC(C(=O)O)CC3)cc3cc4c(cc3c2c1)OCO4 | 0.23 µM | 0.15 µM | 0.25 µM | 0.31 µM | IC50 ([2]; Homo sapiens, KBVIN): 0.38 µM |
